Among the data in ChEMBL document CHEMBL1123237 (J Med Chem, 1986) are MABP values, retold here.

Common to all, as to format: functional, Artery
Test [1] concerns Rattus norvegicus. Put plainly: Maximum change aortic blood pressure in conscious renal (1clip/2kidney) hypertensive rats at dose 30 mg/kg administered orally at 6 hr. The following applies: route oral.
Test [2] concerns Rattus norvegicus. Nature of the test: Baseline mean aortic blood pressure in conscious renal (1clip/2kidney) hypertensive rats at dose 30 mg/kg administered orally. The settings on record: route oral. In a few lines:
(§1)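 Oral dosing in rats cannulated for aortic blood pressure monitoring. Only rats with mean aortic pressure >160 mmHg were used; they weighed 280-320 g at cannulation. Rats had free access to standard chow and tap water on a 12-h dark/12-h light cycle. The value is the pre-dose mean aortic pressure, given as mean ± 1 SEM; 3-6 rats per dose.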

Test [3] deals with Rattus norvegicus. Nature of the test: Maximum change aortic blood pressure in conscious renal (1clip/2kidney) hypertensive rats at dose 1 mg/kg administered orally at 10 hr. The settings on record: route oral.
For test [4], the system named is Rattus norvegicus. Nature of the test: Baseline mean aortic blood pressure in conscious renal (1clip/2kidney) hypertensive rats at dose 1 mg/kg administered orally. The following applies: route oral. In a few lines: as §1
Test [5] relates to Rattus norvegicus. Put plainly: Maximum change aortic blood pressure in conscious renal (1clip/2kidney) hypertensive rats at dose 1 mg/kg administered orally at 9 hr. The settings on record: route oral.
The subject of test [6] is Rattus norvegicus. Nature of the test: Baseline mean aortic blood pressure in conscious renal (1clip/2kidney) hypertensive rats at dose 1 mg/kg administered orally. In a few lines: as §1
Test [7] has as its system Rattus norvegicus. Nature of the test: Maximum change aortic blood pressure in conscious renal (1clip/2kidney) hypertensive rats at dose 10 mg/kg administered orally at 6 hr. The settings on record: route oral.
Test [8] relates to Rattus norvegicus. Nature of the test: Baseline mean aortic blood pressure in conscious renal (1clip/2kidney) hypertensive rats at dose 10 mg/kg administered orally. In a few lines: as §1
Test [9] has as its system Rattus norvegicus. Put plainly: Baseline mean aortic blood pressure in conscious renal (1clip/2kidney) hypertensive rats at dose 3 mg/kg administered orally. In a few lines:
as §1

Test [10] concerns Rattus norvegicus. Put plainly: Maximum change aortic blood pressure in conscious renal (1clip/2kidney) hypertensive rats at dose 30 mg/kg administered orally at 6 hr. The following applies: route oral.
Test [11] deals with Rattus norvegicus. Put plainly: Baseline mean aortic blood pressure in conscious renal (1clip/2kidney) hypertensive rats at dose 30 mg/kg administered orally. In a few lines: as §1
Test [12] has as its system Rattus norvegicus. Nature of the test: Maximum change aortic blood pressure in conscious renal (1clip/2kidney) hypertensive rats at dose 3 mg/kg administered orally at 2 hr. The following applies: route oral.
Test [13] relates to Rattus norvegicus. Nature of the test: Maximum change aortic blood pressure in conscious renal (1clip/2kidney) hypertensive rats at dose 0.3 mg/kg administered orally at 10 hr. The following applies: route oral.
In test [14] the test system is Rattus norvegicus. Put plainly: Maximum change aortic blood pressure in conscious renal (1clip/2kidney) hypertensive rats at dose 3 mg/kg administered orally at 5 hr. The following applies: route oral.
Test [15] concerns Rattus norvegicus. Nature of the test: Maximum change aortic blood pressure in conscious renal (1clip/2kidney) hypertensive rats at dose 1 mg/kg administered orally at 4 hr. The following applies: route oral.
The test system of test [16] is Rattus norvegicus. Nature of the test: Maximum change aortic blood pressure in conscious renal (1clip/2kidney) hypertensive rats at dose 10 mg/kg administered orally at 5 hr. The settings on record: route oral.
In test [17] the test system is Rattus norvegicus. Nature of the test: Baseline mean aortic blood pressure in conscious renal (1clip/2kidney) hypertensive rats at dose 0.3 mg/kg administered orally. In a few lines:
as §1

Test [18] has as its system Rattus norvegicus. Nature of the test: Maximum change aortic blood pressure in conscious renal (1clip/2kidney) hypertensive rats at dose 30 mg/kg administered orally at 9 hr. The settings on record: route oral.
Test [19] has as its system Rattus norvegicus. Nature of the test: Maximum change aortic blood pressure in conscious renal (1clip/2kidney) hypertensive rats at dose 0.3 mg/kg administered orally at 2 hr. The following applies: route oral.
In test [20] the test system is Rattus norvegicus. Nature of the test: Maximum change aortic blood pressure in conscious renal (1clip/2kidney) hypertensive rats at dose 3 mg/kg administered orally at 6 hr. The settings on record: route oral.
The subject of test [21] is Rattus norvegicus. Put plainly: Maximum change aortic blood pressure in conscious renal (1clip/2kidney) hypertensive rats at dose 1 mg/kg administered orally at 6 hr. The settings on record: route oral.
In test [22] the test system is Rattus norvegicus. Nature of the test: Maximum change aortic blood pressure in conscious renal (1clip/2kidney) hypertensive rats at dose 0.3 mg/kg administered orally at 5 hr. The settings on record: route oral.
The subject of test [23] is Rattus norvegicus. Nature of the test: Maximum change aortic blood pressure in conscious renal (1clip/2kidney) hypertensive rats at dose 1 mg/kg administered orally at 7 hr. The settings on record: route oral.
Test [24] deals with Rattus norvegicus. Put plainly: Maximum change aortic blood pressure in conscious renal (1clip/2kidney) hypertensive rats at dose 10 mg/kg administered orally at 5 hr. The following applies: route oral.
Test [25] deals with Rattus norvegicus. Put plainly: Maximum change aortic blood pressure in conscious renal (1clip/2kidney) hypertensive rats at dose 10 mg/kg administered orally at 10 hr. The settings on record: route oral.
In test [26] the test system is Rattus norvegicus. Put plainly: Maximum change aortic blood pressure in conscious renal (1clip/2kidney) hypertensive rats at dose 30 mg/kg administered orally at 10 hr. The following applies: route oral.
The subject of test [27] is Rattus norvegicus. Nature of the test: Maximum change aortic blood pressure in conscious renal (1clip/2kidney) hypertensive rats at dose 10 mg/kg administered orally at 4 hr. The following applies: route oral.
In test [28] the test system is Rattus norvegicus. Nature of the test: Maximum change aortic blood pressure in conscious renal (1clip/2kidney) hypertensive rats at dose 1 mg/kg administered orally at 8 hr. The following applies: route oral.
For test [29], the system named is Rattus norvegicus. Nature of the test: Maximum change aortic blood pressure in conscious renal (1clip/2kidney) hypertensive rats at dose 30 mg/kg administered orally at 8 hr. The following applies: route oral.
The test system of test [30] is Rattus norvegicus. Put plainly: Maximum change aortic blood pressure in conscious renal (1clip/2kidney) hypertensive rats at dose 1 mg/kg administered orally at 1 hr. The settings on record: route oral.
Test [31] deals with Rattus norvegicus. Nature of the test: Maximum change aortic blood pressure in conscious renal (1clip/2kidney) hypertensive rats at dose 3 mg/kg administered orally at 8 hr. The following applies: route oral.
The test system of test [32] is Rattus norvegicus. Nature of the test: Maximum change aortic blood pressure in conscious renal (1clip/2kidney) hypertensive rats at dose 30 mg/kg administered orally. The settings on record: route oral.

Turning to `CCOC(=O)C(CCc1ccccc1)N1C(=O)C2Cc3ccccc3CN2C(=O)C1C` (stereo unspecified) [DIKETOPIPERAZINE DERIVATIVE OF QUINAPRIL], the MABP is on record as -28 mmHg in the test with Rattus norvegicus [1] and 186 mmHg in the test on Rattus norvegicus [2].

In the case of `CCOC(=O)C(CCc1ccccc1)NC(C)C(=O)N1Cc2ccccc2CC1C(=O)OCC` (stereo unspecified), the MABP in the test on Rattus norvegicus [3] is -69 mmHg; in the test on Rattus norvegicus [4], 208 mmHg.

On to `C[C@H](N[C@@H](CCc1ccccc1)C(=O)O)C(=O)N1CCC[C@H]1C(=O)O` [ENALAPRILAT ANHYDROUS], for which the MABP in the test with Rattus norvegicus [5] is reported as -51 mmHg; with Rattus norvegicus [6], 188 mmHg; with Rattus norvegicus [7] it was -57 mmHg; in the test with Rattus norvegicus [8], 188 mmHg; with Rattus norvegicus [9], 188 mmHg; with Rattus norvegicus [10], -70 mmHg. Further, the MABP with Rattus norvegicus [11] was 176 mmHg; in the test with Rattus norvegicus [12], -54 mmHg.

For the molecule `CCOC(=O)[C@H](CCc1ccccc1)N[C@@H](C)C(=O)N1Cc2ccccc2C[C@H]1C(=O)O`, the MABP in the test with Rattus norvegicus [13] was -50 mmHg; with Rattus norvegicus [6], 196 mmHg; with Rattus norvegicus [14], -62 mmHg; in the test on Rattus norvegicus [8], 181 mmHg; in the test on Rattus norvegicus [15], -54 mmHg; in the test on Rattus norvegicus [9] it was 188 mmHg. Besides, the MABP is reported as -87 mmHg with Rattus norvegicus [16] and 157 mmHg in the test on Rattus norvegicus [17].

In the case of `CCOC(=O)[C@H](CCc1ccccc1)N[C@@H](C)C(=O)N1Cc2ccccc2C[C@@H]1C(=O)O`, the values for the MABP with Rattus norvegicus [18] and in the test with Rattus norvegicus [11] were -20 mmHg and 187 mmHg, respectively.

Molecule `C[C@H](CS)C(=O)N1CCC[C@H]1C(=O)O` [CAPTOPRIL] registered an MABP with Rattus norvegicus [19] of -25 mmHg.

As for `CCOC(=O)[C@H](CCc1ccccc1)N[C@@H](C)C(=O)N1Cc2cc(OC)c(OC)cc2C[C@H]1C(=O)O` [MOEXIPRIL], the MABP with Rattus norvegicus [20] was -39 mmHg; in the test on Rattus norvegicus [6], 182 mmHg; in the test on Rattus norvegicus [7], -113 mmHg; in the test on Rattus norvegicus [8] it was 205 mmHg; in the test on Rattus norvegicus [21] it was -43 mmHg; in the test on Rattus norvegicus [22] it was -41 mmHg. Moreover, the MABP was determined as 179 mmHg in the test with Rattus norvegicus [9] and 201 mmHg with Rattus norvegicus [17].

For `C[C@H](N[C@@H](CCc1ccccc1)C(=O)O)C(=O)N1Cc2ccccc2C[C@H]1C(=O)O`, the MABP was -44 mmHg in the test with Rattus norvegicus [23]; 199 mmHg in the test with Rattus norvegicus [6]; 199 mmHg in the test on Rattus norvegicus [8]; -89 mmHg in the test with Rattus norvegicus [18]; 199 mmHg with Rattus norvegicus [9]; 192 mmHg with Rattus norvegicus [11]. The MABP is given as -76 mmHg with Rattus norvegicus [24] and -45 mmHg in the test on Rattus norvegicus [12].

In the case of `CCOC(=O)[C@H](CCc1ccccc1)N[C@@H](C)C(=O)N1Cc2ccccc2[C@H]1C(=O)O`, the MABP with Rattus norvegicus [8] was 200 mmHg; in the test with Rattus norvegicus [25] it was -80 mmHg.

As to `O=C(O)C1c2ccccc2CN1C(=O)CCS` (stereo unspecified), the MABP in the test on Rattus norvegicus [2] is listed as 174 mmHg; with Rattus norvegicus [26] it was -15 mmHg.

As for `CCOC(=O)[C@H](CCc1ccccc1)N[C@@H](C)C(=O)N1CCC[C@H]1C(=O)O`, the MABP in the test on Rattus norvegicus [27] is -112 mmHg; in the test with Rattus norvegicus [6] it was 175 mmHg; with Rattus norvegicus [14], -112 mmHg; with Rattus norvegicus [8] it was 199 mmHg; with Rattus norvegicus [22] it was -79 mmHg; in the test on Rattus norvegicus [9] it was 200 mmHg. Also, the MABP in the test on Rattus norvegicus [28] is reported as -43 mmHg; with Rattus norvegicus [17], 201 mmHg.

For `CCOC(=O)[C@@H](CCc1ccccc1)N[C@@H](C)C(=O)N1Cc2cc(OC)c(OC)cc2C[C@H]1C(=O)O`, the values for the MABP in the test on Rattus norvegicus [29] and in the test with Rattus norvegicus [11] were -15 mmHg and 177 mmHg, respectively.

On to `CC(CS)C(=O)N1Cc2ccccc2CC1C(=O)O` (stereo unspecified), for which the MABP in the test on Rattus norvegicus [6] is given as 185 mmHg; in the test on Rattus norvegicus [30], -45 mmHg.

On to `CCOC(=O)[C@H](CCc1ccccc1)N[C@@H](C)C(=O)N1Cc2cc(OC)c(OC)cc2C[C@@H]1C(=O)O`, for which the MABP is reported as -16 mmHg in the test with Rattus norvegicus [29] and 178 mmHg in the test on Rattus norvegicus [11].

On to `CCOC(=O)[C@@H](CCc1ccccc1)N[C@@H](C)C(=O)N1Cc2ccccc2C[C@H]1C(=O)O`, for which the MABP in the test with Rattus norvegicus [11] is on record as 172 mmHg; with Rattus norvegicus [26], -11 mmHg.

Take `CC(NC(CCc1ccccc1)C(=O)O)C(=O)N1Cc2ccccc2C1C(=O)O` (stereo unspecified): the MABP in the test on Rattus norvegicus [9] is 195 mmHg; in the test on Rattus norvegicus [31] it was -74 mmHg.

Take `CC(CS)C(=O)N1Cc2ccccc2C1C(=O)O` (racemic): the MABP is on record as 0 mmHg in the test with Rattus norvegicus [32] and 165 mmHg in the test with Rattus norvegicus [2].

Turning to `COc1cc2c(cc1OC)CN(C(=O)C(C)NC(CCc1ccccc1)C(=O)O)C(C(=O)O)C2` (stereo unspecified), the MABP in the test with Rattus norvegicus [6] is listed as 199 mmHg; in the test on Rattus norvegicus [7], -52 mmHg; in the test with Rattus norvegicus [8], 199 mmHg; with Rattus norvegicus [9], 199 mmHg; in the test with Rattus norvegicus [28] it was -20 mmHg; with Rattus norvegicus [29], -107 mmHg. For the same molecule, the MABP in the test on Rattus norvegicus [11] was 181 mmHg; with Rattus norvegicus [31] it was -52 mmHg.
